Tests used:
[1] = system: NCI-H226; experiment: Growth inhibition of human NCI-H226 cells assessed as cell growth at 10^-5 M after 48 hrs by sulforhodamine B assay relative to control; assay type: functional; conditions: NCI-H226, 48 h, read-out: Activity
Procedure, shortened: (§1)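 NCI-60 single-dose screen at 10^-5 M. Cells grown in RPMI 1640 with 5% FBS and 2 mM L-glutamine, plated at 5,000–40,000 cells/well according to doubling time, and preincubated 24 h at 37°C, 5% CO2. Compound dissolved in DMSO and added. Exposure 48 h. Adherent cells fixed with cold TCA (10% final), suspension cells with 16% final TCA. Read-out is 0.4% SRB staining, dye solubilised in 10 mM Tris, absorbance at 515 nm. Percent growth is calculated against the time-zero plate and untreated control.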

[2] = system: 786-0; experiment: Growth inhibition of human 786-0 cells assessed as cell growth at 10^-5 M after 48 hrs by sulforhodamine B assay relative to control; assay type: functional; conditions: 786-0, 48 h, read-out: Activity; procedure, shortened: as §1
[3] = system: NCI-H23; experiment: Growth inhibition of human NCI-H23 cells assessed as cell growth at 10^-5 M after 48 hrs by sulforhodamine B assay relative to control; assay type: functional; conditions: NCI-H23, 48 h, read-out: Activity; procedure, shortened: as §1
[4] = system: NCI-H522; experiment: Growth inhibition of human NCI-H522 cells assessed as cell growth at 10^-5 M after 48 hrs by sulforhodamine B assay relative to control; assay type: functional; conditions: NCI-H522, 48 h, read-out: Activity; procedure, shortened: as §1
[5] = system: M14; experiment: Growth inhibition of human M14 cells assessed as cell growth at 10^-5 M after 48 hrs by sulforhodamine B assay relative to control; assay type: functional; conditions: M14, 48 h, read-out: Activity; procedure, shortened: as §1
[6] = system: OVCAR-3; experiment: Growth inhibition of human OVCAR3 cells assessed as cell growth at 10^-5 M after 48 hrs by sulforhodamine B assay relative to control; assay type: functional; conditions: OVCAR-3, 48 h, read-out: Activity; procedure, shortened: as §1
[7] = system: SK-MEL-5; experiment: Growth inhibition of human SK-MEL-5 cells assessed as cell growth at 10^-5 M after 48 hrs by sulforhodamine B assay relative to control; assay type: functional; conditions: SK-MEL-5, 48 h, read-out: Activity; procedure, shortened: as §1
[8] = target: Mitogen-activated protein kinase 1 (Homo sapiens, UniProt P28482); experiment: Inhibition of human MAPK1
[9] = system: UACC-257; experiment: Growth inhibition of human UACC257 cells assessed as cell growth at 10^-5 M after 48 hrs by sulforhodamine B assay relative to control; assay type: functional; conditions: UACC-257, 48 h, read-out: Activity
Procedure, shortened: (§2)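 NCI-60 single-dose screen, 10^-5 M final. Cells grown in RPMI 1640 with 5% FBS and 2 mM L-glutamine, seeded at 5,000–40,000 cells/well by doubling time. Preincubated 24 h at 37°C, 5% CO2. Compound in DMSO, diluted in medium with gentamicin, then 48 h exposure. Fixed with cold TCA, SRB stained, A515 read. Percent growth vs untreated control, time-zero plate corrected.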

[10] = system: IGROV-1; experiment: Growth inhibition of human IGROV1 cells assessed as cell growth at 10^-5 M after 48 hrs by sulforhodamine B assay relative to control; assay type: functional; conditions: IGROV-1, 48 h, read-out: Activity; procedure, shortened: as §1
[11] = system: HCT-15; experiment: Growth inhibition of human HCT15 cells assessed as cell growth at 10^-5 M after 48 hrs by sulforhodamine B assay relative to control; assay type: functional; conditions: HCT-15, 48 h, read-out: Activity; procedure, shortened: as §1
[12] = system: SR; experiment: Growth inhibition of human SR cells assessed as cell growth at 10^-5 M after 48 hrs by sulforhodamine B assay relative to control; assay type: functional; conditions: read-out: Activity; procedure, shortened: as §2
[13] = system: SF-268; experiment: Growth inhibition of human SF268 cells assessed as cell growth at 10^-5 M after 48 hrs by sulforhodamine B assay relative to control; assay type: functional; conditions: SF-268, 48 h, read-out: Activity; procedure, shortened: as §1
[14] = target: Epidermal growth factor receptor (Homo sapiens, UniProt P00533); experiment: Inhibition of human EGFR
[15] = system: K562; experiment: Growth inhibition of human K562 cells assessed as cell growth at 10^-5 M after 48 hrs by sulforhodamine B assay relative to control; assay type: functional; conditions: K562, 48 h, read-out: Activity; procedure, shortened: as §1
[16] = system: HT-29; experiment: Growth inhibition of human HT-29 cells assessed as cell growth at 10^-5 M after 48 hrs by sulforhodamine B assay relative to control; assay type: functional; conditions: HT-29, 48 h, read-out: Activity; procedure, shortened: as §1
[17] = target: T1, Cathepsin K (Homo sapiens, UniProt P43235); experiment: Inhibition of human cathepsin K
T1 sequence (P43235 whole entry): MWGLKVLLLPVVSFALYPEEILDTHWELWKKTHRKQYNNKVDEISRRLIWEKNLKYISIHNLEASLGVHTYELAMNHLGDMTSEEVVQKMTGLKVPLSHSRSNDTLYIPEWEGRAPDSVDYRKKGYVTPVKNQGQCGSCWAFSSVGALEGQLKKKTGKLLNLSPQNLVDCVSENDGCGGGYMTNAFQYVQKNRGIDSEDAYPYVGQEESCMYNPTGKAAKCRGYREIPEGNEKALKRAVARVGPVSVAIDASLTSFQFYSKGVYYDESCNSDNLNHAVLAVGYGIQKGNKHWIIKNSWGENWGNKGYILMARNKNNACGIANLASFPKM

[18] = system: A549; experiment: Growth inhibition of human A549 cells assessed as cell growth at 10^-5 M after 48 hrs by sulforhodamine B assay relative to control; assay type: functional; conditions: A549, 48 h, read-out: Activity; procedure, shortened: as §1
[19] = system: SN12C; experiment: Growth inhibition of human SN12C cells assessed as cell growth at 10^-5 M after 48 hrs by sulforhodamine B assay relative to control; assay type: functional; conditions: read-out: Activity; procedure, shortened: as §1
[20] = system: RPMI-8226; experiment: Growth inhibition of human RPMI8226 cells assessed as cell growth at 10^-5 M after 48 hrs by sulforhodamine B assay relative to control; assay type: functional; conditions: RPMI-8226, 48 h, read-out: Activity; procedure, shortened: as §1
[21] = system: OVCAR-4; experiment: Growth inhibition of human OVCAR4 cells assessed as cell growth at 10^-5 M after 48 hrs by sulforhodamine B assay relative to control; assay type: functional; conditions: OVCAR-4, 48 h, read-out: Activity; procedure, shortened: as §1
[22] = system: T47D; experiment: Growth inhibition of human T47D cells assessed as cell growth at 10^-5 M after 48 hrs by sulforhodamine B assay relative to control; assay type: functional; conditions: read-out: Activity; procedure, shortened: as §2
[23] = system: NCI-H322M; experiment: Growth inhibition of human NCI-H322M cells assessed as cell growth at 10^-5 M after 48 hrs by sulforhodamine B assay relative to control; assay type: functional; conditions: read-out: Activity; procedure, shortened: as §1
[24] = target: Thymidylate synthase (Homo sapiens, UniProt P04818); experiment: Inhibition of human thymidylate synthase
[25] = system: MOLT-4; experiment: Growth inhibition of human MOLT4 cells assessed as cell growth at 10^-5 M after 48 hrs by sulforhodamine B assay relative to control; assay type: functional; conditions: MOLT-4, 48 h, read-out: Activity; procedure, shortened: as §1
[26] = system: CCRF-CEM; experiment: Growth inhibition of human CCRF-CEM cells assessed as cell growth at 10^-5 M after 48 hrs by sulforhodamine B assay relative to control; assay type: functional; conditions: read-out: Activity; procedure, shortened: as §1
[27] = system: MCF7; experiment: Growth inhibition of human MCF7 cells assessed as cell growth at 10^-5 M after 48 hrs by sulforhodamine B assay relative to control; assay type: functional; conditions: MCF7, 48 h, read-out: Activity; procedure, shortened: as §1

Chain of Mitogen-activated protein kinase 1 (P28482 whole entry): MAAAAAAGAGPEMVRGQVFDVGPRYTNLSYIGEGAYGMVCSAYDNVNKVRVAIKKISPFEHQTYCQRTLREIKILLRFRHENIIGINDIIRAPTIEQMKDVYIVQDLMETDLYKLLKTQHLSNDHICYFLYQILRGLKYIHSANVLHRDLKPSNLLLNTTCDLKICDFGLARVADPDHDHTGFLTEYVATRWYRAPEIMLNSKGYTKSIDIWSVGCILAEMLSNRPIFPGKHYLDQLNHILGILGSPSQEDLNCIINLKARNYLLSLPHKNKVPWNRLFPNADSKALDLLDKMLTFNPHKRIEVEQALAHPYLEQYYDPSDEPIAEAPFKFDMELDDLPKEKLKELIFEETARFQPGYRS
Chain of Thymidylate synthase (P04818 whole entry): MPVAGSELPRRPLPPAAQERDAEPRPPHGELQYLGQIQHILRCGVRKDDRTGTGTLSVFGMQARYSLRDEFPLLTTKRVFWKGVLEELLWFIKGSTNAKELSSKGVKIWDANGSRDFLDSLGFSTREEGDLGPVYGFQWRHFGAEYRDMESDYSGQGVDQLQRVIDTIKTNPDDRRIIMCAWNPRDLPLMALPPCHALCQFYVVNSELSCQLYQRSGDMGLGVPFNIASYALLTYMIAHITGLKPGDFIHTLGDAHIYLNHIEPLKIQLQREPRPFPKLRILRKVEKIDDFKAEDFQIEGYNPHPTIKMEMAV
Chain of Epidermal growth factor receptor (P00533 whole entry): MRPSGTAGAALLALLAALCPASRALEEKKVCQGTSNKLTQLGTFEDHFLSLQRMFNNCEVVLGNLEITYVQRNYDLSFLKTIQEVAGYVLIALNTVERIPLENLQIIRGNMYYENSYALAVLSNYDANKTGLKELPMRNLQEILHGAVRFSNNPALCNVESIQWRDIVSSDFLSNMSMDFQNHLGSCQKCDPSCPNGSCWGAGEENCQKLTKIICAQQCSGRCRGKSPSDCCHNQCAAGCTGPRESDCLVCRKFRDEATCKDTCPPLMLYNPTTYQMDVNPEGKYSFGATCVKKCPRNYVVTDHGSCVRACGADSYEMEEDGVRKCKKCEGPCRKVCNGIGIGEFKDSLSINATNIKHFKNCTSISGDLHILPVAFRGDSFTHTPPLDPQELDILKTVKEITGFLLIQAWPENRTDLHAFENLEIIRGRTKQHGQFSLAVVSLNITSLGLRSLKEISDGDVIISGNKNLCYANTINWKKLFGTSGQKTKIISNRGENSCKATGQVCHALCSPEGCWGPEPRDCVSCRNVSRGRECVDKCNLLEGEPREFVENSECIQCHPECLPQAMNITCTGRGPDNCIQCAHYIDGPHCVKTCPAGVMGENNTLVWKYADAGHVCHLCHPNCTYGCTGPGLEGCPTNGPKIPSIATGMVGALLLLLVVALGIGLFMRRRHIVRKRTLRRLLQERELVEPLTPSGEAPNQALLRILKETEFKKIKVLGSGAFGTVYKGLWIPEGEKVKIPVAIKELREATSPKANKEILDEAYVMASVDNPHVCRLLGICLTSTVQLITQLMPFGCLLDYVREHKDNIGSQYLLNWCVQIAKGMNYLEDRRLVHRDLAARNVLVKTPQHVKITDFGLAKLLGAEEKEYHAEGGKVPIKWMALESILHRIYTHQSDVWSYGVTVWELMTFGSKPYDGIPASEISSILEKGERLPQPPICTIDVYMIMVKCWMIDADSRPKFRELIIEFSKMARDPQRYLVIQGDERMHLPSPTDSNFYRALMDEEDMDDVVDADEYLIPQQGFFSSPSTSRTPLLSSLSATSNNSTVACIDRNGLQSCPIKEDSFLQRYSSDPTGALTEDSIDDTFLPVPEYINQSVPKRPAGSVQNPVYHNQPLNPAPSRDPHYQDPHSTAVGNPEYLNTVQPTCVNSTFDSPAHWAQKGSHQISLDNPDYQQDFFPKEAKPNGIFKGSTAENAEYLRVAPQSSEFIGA

Compound | growth at 10 µM [1] [%] | growth at 10 µM [2] [%] | growth at 10 µM [3] [%] | growth at 10 µM [4] [%] | growth at 10 µM [5] [%] | growth at 10 µM [6] [%] | growth at 10 µM [7] [%] | Ki [8] [µM] | growth at 10 µM [9] [%] | growth at 10 µM [10] [%] | growth at 10 µM [11] [%] | growth at 10 µM [12] [%] | growth at 10 µM [13] [%] | Ki [14] [µM] | growth at 10 µM [15] [%] | growth at 10 µM [16] [%] | Ki [17] [µM] | growth at 10 µM [18] [%] | growth at 10 µM [19] [%] | growth at 10 µM [20] [%] | also measured
N=c1scc(-c2ccccc2)n1CC(=O)N1CCOCC1 | 86.7 | 102 | 95.8 | 94.2 | 100 | 97 | 95.5 | 13.8 | 111 | 86.7 | 99.2 | 86.7 | 104 | 55.3 | 89.2 | 106 | 49.8 | 102 | 101 | 95.4 | growth at 10 µM [21]: 97.3%; growth at 10 µM [22]: 88.8%; growth at 10 µM [23]: 97.9%; Ki [24]: 6.22 µM; growth at 10 µM [25]: 95.2%; growth at 10 µM [26]: 98.6%; growth at 10 µM [27]: 89.5%
N=c1scc(-c2ccc(Cl)cc2)n1CC(=O)N1CCOCC1 | 94.4 | 95.5 | 95.6 | 79.5 | 92.2 | 108 | 96.5 | 9.18 | 94.7 | 90.4 | 89.9 | 72.7 | 102 | 6.64 | 70.9 | 94.2 | 44.9 | 84.6 | 86.9 | 78.7 | growth at 10 µM [21]: 82.2%; growth at 10 µM [22]: 69.7%; growth at 10 µM [23]: 104%; Ki [24]: 3.73 µM; growth at 10 µM [25]: 69.2%; growth at 10 µM [26]: 91.3%; growth at 10 µM [27]: 86.8%

Source: ChEMBL document CHEMBL2434944, “Novel acetamidothiazole derivatives: synthesis and in vitro anticancer evaluation” (Eur J Med Chem, 2013)
